Calls of active or inactive are those of the source. No cut-off for these calls is given here.
What was measured:
CCRF-CEM = assay: Cytotoxicity against human CEM cells; format: cell-based
SVR [1] = assay: Antiproliferative activity against mouse SVR cells at 15 ug/mL after 72 hrs; format: functional
Summary of the method: (§1)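 Immortalized endothelial SVR cells were seeded at 10^4 per well in 24-well dishes. The next day, the medium was replaced with fresh medium containing compound or controls. Cells were incubated for 72 h at 37 °C. Cell number was counted in triplicate with a Coulter counter, and results were expressed as percent inhibition of proliferation.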

SVR [2] = assay: Antiproliferative activity against mouse SVR cells at 10 ug/mL after 72 hrs; format: functional; summary of the method: as §1
[3] = tested on: Human immunodeficiency virus 1; assay: Antiviral activity against HIV1 in human PBM cells; format: functional, organism-based; conditions: Human immunodeficiency virus 1, PBMC
[4] = Cytotoxicity against human PBM cells; format: cell-based; conditions: PBMC
Vero = assay: Cytotoxicity against Vero cells; format: cell-based; conditions: Chlorocebus sabaeus
SVR [5] = assay: Inhibition of tumor growth in SVR cells bearing mouse up to 100 mg/kg, ip after 30 days; format: functional, organism-based; set-up: dose 100 mg/kg
Summary of the method: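 Nude male mice, 6 weeks old, were inoculated in the flank with SVR cells. Once tumors were visible, about 1 week after inoculation, mice received 3 mg/day intraperitoneally or vehicle control. Treatment ran up to 100 mg/kg for 30 days. Tumor growth and toxicity were compared against vehicle-treated mice.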

## C=CCc1cc(C(c2ccc(O)c(CC=C)c2)c2ccccn2)ccc1O
CCRF-CEM
  IC50: 16.5 µM
SVR [1]
  inhibition at 15 µg/mL: 46%
SVR [2]
  inhibition at 10 µg/mL: 25%
[3]
  EC50: 35 µM
  EC90: 67.2 µM
[4]
  IC50: 16.8 µM
Vero
  IC50: 14.8 µM

## C=CCc1cc(/C(CC)=C(\CC)c2ccc(O)c(CC=C)c2)ccc1O
CCRF-CEM
  IC50: 3.4 µM
SVR [1]
  inhibition at 15 µg/mL: 89%
SVR [5]
  Activity: inactive
SVR [2]
  inhibition at 10 µg/mL: 68%
[3]
  EC50: 9.5 µM
  EC90: 30.9 µM
[4]
  IC50: > 100 µM
Vero
  IC50: 3.7 µM

## C=CCc1cc(C2(c3ccc(O)c(CC=C)c3)CCCCC2)ccc1O
CCRF-CEM
  IC50: 11 µM
SVR [1]
  inhibition at 15 µg/mL: 79%
SVR [2]
  inhibition at 10 µg/mL: 63%
[3]
  EC50: 36.5 µM
  EC90: 67.2 µM
[4]
  IC50: 55.4 µM
Vero
  IC50: 12.5 µM

## C=CCc1cc(-c2ccc(O)c(CC=C)c2)ccc1O
CCRF-CEM
  IC50: 23 µM
SVR [1]
  inhibition at 15 µg/mL: 56%
SVR [2]
  inhibition at 10 µg/mL: 45%
[3]
  EC50: 19.4 µM
[4]
  IC50: > 100 µM
Vero
  IC50: 83.2 µM

## C=CCc1cc(-c2cccc(CC=C)c2O)ccc1O
CCRF-CEM
  IC50: 17.9 µM
SVR [1]
  inhibition at 15 µg/mL: 81%
SVR [2]
  inhibition at 10 µg/mL: 74%
[3]
  EC50: 23.4 µM
  EC90: 81 µM
[4]
  IC50: 36.7 µM
Vero
  IC50: 11.4 µM

## C=CCc1cccc(-c2cccc(CC=C)c2O)c1O
CCRF-CEM
  IC50: 10.4 µM
SVR [1]
  inhibition at 15 µg/mL: 57%
SVR [2]
  inhibition at 10 µg/mL: 41%
[3]
  EC50: 34.8 µM
  EC90: 63 µM
[4]
  IC50: 45.9 µM
Vero
  IC50: 19.8 µM

## C=CCc1ccc(O)c(-c2cc(CC=C)ccc2O)c1 [MAGNOLOL]
CCRF-CEM
  IC50: 99.5 µM
SVR [1]
  inhibition at 15 µg/mL: 77%
SVR [2]
  inhibition at 10 µg/mL: 60%
[3]
  EC50: 69.3 µM
  EC90: > 100 µM
[4]
  IC50: 38.6 µM
Vero
  IC50: 50.6 µM

## C=CCc1cc(C(=C(Cl)Cl)c2ccc(O)c(CC=C)c2)ccc1O
CCRF-CEM
  IC50: 17.1 µM
SVR [1]
  inhibition at 15 µg/mL: 76%
SVR [2]
  inhibition at 10 µg/mL: 54%
[3]
  EC50: 14.3 µM
  EC90: 48.8 µM
[4]
  IC50: 43.6 µM
Vero
  IC50: 12.1 µM

## C=CCc1cc(C(C)(C)c2ccc(O)c(CC=C)c2)ccc1O
CCRF-CEM
  IC50: 5.8 µM
SVR [1]
  inhibition at 15 µg/mL: 57%
SVR [2]
  inhibition at 10 µg/mL: 33%
[3]
  EC50: 4.1 µM
  EC90: 47.3 µM
[4]
  IC50: > 100 µM
Vero
  IC50: 13 µM

## C=CCc1cc(Cc2ccc(O)c(CC=C)c2)ccc1O
CCRF-CEM
  IC50: 15.1 µM
SVR [1]
  inhibition at 15 µg/mL: 74%
SVR [2]
  inhibition at 10 µg/mL: 75%
[3]
  EC50: 13.6 µM
  EC90: 35.1 µM
[4]
  IC50: 33.7 µM
Vero
  IC50: 1.9 µM

## C=CCc1ccc(O)c(-c2ccc(O)c(CC=C)c2)c1 [HONOKIOL]
CCRF-CEM
  IC50: 10.9 µM
SVR [1]
  inhibition at 15 µg/mL: 85%
SVR [2]
  inhibition at 10 µg/mL: 60%
[3]
  EC50: 3.3 µM
[4]
  IC50: 16.1 µM
Vero
  IC50: 22.5 µM

## C=CCc1cc(-c2ncc(O)cn2)ccc1O
CCRF-CEM
  IC50: > 100 µM
SVR [1]
  inhibition at 15 µg/mL: 10%
SVR [2]
  inhibition at 10 µg/mL: 4.4%
[3]
  EC50: > 100 µM
  EC90: > 100 µM
[4]
  IC50: 31.9 µM
Vero
  IC50: > 100 µM

Source: ChEMBL document CHEMBL1146206, “Synthesis, cytotoxicity, and antiviral activities of new neolignans related to honokiol and magnolol” (Bioorg Med Chem Lett, 2007)
